# Test results published in ChEMBL document CHEMBL1158357, “Synthesis of [1,2,4]triazolo[1,5-a]pyridines of potential PGE2 inhibitory properties” (2009).
# Legend:
# [1] = test system: Rattus norvegicus; experiment: Antiinflammatory activity in Wistar albino rat assessed as inhibition of carrageenan-induced paw edema volume at 50 mg/kg, ip administered 1 hr prior to carrageenan challenge measured after 3 hrs; parameters: scale not given: the % may be the effect or the level left; conditions: route intraperitoneal
# [2] = test system: Rattus norvegicus; experiment: Antiinflammatory activity in Wistar albino rat assessed as inhibition of carrageenan-induced paw edema volume at 50 mg/kg, ip administered 1 hr prior to carrageenan challenge measured after 1 hr; parameters: scale not given: the % may be the effect or the level left; conditions: route intraperitoneal
# [3] = test system: Rattus norvegicus; experiment: Antiinflammatory activity in Wistar albino rat assessed as inhibition of carrageenan-induced paw edema volume at 50 mg/kg, po administered 1 hr prior to carrageenan challenge measured after 4 hrs relative to indomethacin; format: functional; parameters: scale not given: the % may be the effect or the level left
# [4] = test system: Rattus norvegicus; experiment: Antiinflammatory activity in Wistar albino rat assessed as inhibition of carrageenan-induced paw edema volume at 50 mg/kg, ip administered 1 hr prior to carrageenan challenge measured after 2 hrs; parameters: scale not given: the % may be the effect or the level left; conditions: route intraperitoneal
# [5] = test system: Rattus norvegicus; experiment: Antiinflammatory activity in Wistar albino rat assessed as inhibition of carrageenan-induced paw edema volume at 50 mg/kg, po administered 1 hr prior to carrageenan challenge measured after 1 hr; format: functional
# [6] = test system: Rattus norvegicus; experiment: Antiinflammatory activity in Wistar albino rat assessed as inhibition of carrageenan-induced paw edema volume at 50 mg/kg, ip administered 1 hr prior to carrageenan challenge measured after 4 hrs; conditions: route intraperitoneal
# [7] = test system: Rattus norvegicus; experiment: Antiinflammatory activity in Wistar albino rat assessed as inhibition of carrageenan-induced paw edema volume at 50 mg/kg, po administered 1 hr prior to carrageenan challenge measured after 3 hrs; format: functional
# [8] = test system: Rattus norvegicus; experiment: Antiinflammatory activity against carrageenan-induced inflammation in albino rat air pouch model assessed as PGE2 level at 50 mg/kg, po administered […] before carrageenan challenge measured after 6 hrs; format: functional
# Procedure, shortened: (§1)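 Male albino rats (200–250 g), 6 per group. A dorsal air pouch was made with 20 ml air s.c. on day 1, 10 ml two days later and 10 ml on day 5. Next day, rats were dosed orally in saline with a few drops of Tween 80 (controls: sterile saline), then given 2 ml 1% carrageenan in saline into the pouch. Exudate was aspirated 6 h later under ether, stored at -20 °C, and PGE2 measured by ELISA kit.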
# [9] = test system: Rattus norvegicus; experiment: Antiinflammatory activity in Wistar albino rat assessed as inhibition of carrageenan-induced paw edema volume at 50 mg/kg, po administered 1 hr prior to carrageenan challenge measured after 2 hrs; format: functional
# [10] = test system: Rattus norvegicus; experiment: Antiinflammatory activity in Wistar albino rat assessed as inhibition of carrageenan-induced paw edema volume at 50 mg/kg, po administered 1 hr prior to carrageenan challenge measured after 4 hrs; parameters: scale not given: the % may be the effect or the level left
# [11] = test system: Rattus norvegicus; experiment: Antiinflammatory activity against carrageenan-induced inflammation in albino rat air pouch model assessed as PGE2 level at 10 mg/kg, po administered […] before carrageenan challenge measured after 6 hrs; format: functional
# Procedure, shortened: as §1
Compound,Activity [1] [%],Activity [2] [%],Activity [3] [%],Activity [4] [%],Activity [5] [mL],Activity [6] [mL],Activity [7] [mL],Activity [8] [pg/mL],Activity [9] [mL],Activity [10] [%],Activity [11] [pg/mL]
Cn1c([S-])n[n+]2c(N)c(C#N)c(-c3ccccc3OCCCOc3ccccc3-c3c(C#N)c(N)[n+]4nc([S-])n(C)c4c3C#N)c(C#N)c12,41,8.2,110.9,22.6,0.19,0.175,0.307,92.17,0.257,75.2,–
CCn1c([S-])n[n+]2c(N)c(C#N)c(-c3ccccc3OCCOc3ccccc3-c3c(C#N)c(N)[n+]4nc([S-])n(CC)c4c3C#N)c(C#N)c12,40,9.2,114,30.1,0.188,0.16,0.312,87.67,0.232,77.3,–
N#Cc1c(-c2ccc(N3CCCCC3)cc2)c(C#N)c2n(Cc3ccccc3)c([S-])n[n+]2c1N,39.8,7.2,99.4,2.1,0.192,0.23,0.313,102.33,0.325,67.4,–
N#Cc1c(-c2ccc(N3CCOCC3)cc2)c(C#N)c2n(Cc3ccccc3)c([S-])n[n+]2c1N,6.7,0,58,1.2,0.207,0.428,0.485,–,0.328,39.3,–
CN1CCN(c2ccc(-c3c(C#N)c(N)[n+]4nc([S-])n(C)c4c3C#N)cc2)CC1,38.1,16.9,54,13.6,0.172,0.447,0.322,–,0.287,36.6,–
C=CCn1c([S-])n[n+]2c(N)c(C#N)c(-c3ccc(N4CCOCC4)cc3)c(C#N)c12,25.6,9.2,89.4,19.3,0.188,0.278,0.387,–,0.268,60.6,–
Cn1c([S-])n[n+]2c(N)c(C#N)c(-c3ccccc3OCCOc3ccccc3-c3c(C#N)c(N)[n+]4nc([S-])n(C)c4c3C#N)c(C#N)c12,28.8,53.1,86.4,11.7,0.097,0.292,0.37,–,0.293,58.6,–
Cn1c([S-])n[n+]2c(N)c(C#N)c(-c3ccc(N4CCOCC4)cc3)c(C#N)c12,41.7,1.9,67,17.2,0.203,0.385,0.303,–,0.275,45.4,–
Cn1c([S-])n[n+]2c(N)c(C#N)c(-c3ccc(N4CCCCC4)cc3)c(C#N)c12,32.1,2.4,75.4,10.2,0.202,0.345,0.353,–,0.298,51.1,–
CCn1c([S-])n[n+]2c(N)c(C#N)c(-c3ccc(N4CCCCC4)cc3)c(C#N)c12,55.8,31.4,90.6,66.9,0.142,0.272,0.23,–,0.11,61.4,–
C=CCn1c([S-])n[n+]2c(N)c(C#N)c(-c3ccc(N4CCCCC4)cc3)c(C#N)c12,35,22.7,101,7.5,0.16,0.222,0.338,94.5,0.307,68.5,–
CCn1c([S-])n[n+]2c(N)c(C#N)c(-c3ccc(N4CCOCC4)cc3)c(C#N)c12,38.1,43,81.1,30.1,0.118,0.317,0.322,–,0.232,55,–
COc1ccc2c(c1)c(CC(=O)O)c(C)n2C(=O)c1ccc(Cl)cc1 [INDOMETHACIN],65.4,56.5,–,52.4,0.09,0.227,0.18,–,0.158,67.8,98.33
